From ChEMBL document CHEMBL3352008, “Dualsteric muscarinic antagonists--orthosteric binding pose controls allosteric subtype selectivity” (J Med Chem, 2014)
Where a chain is given by its changes, count along the chain named. The source made the active and inactive calls. The rule behind the calls is not given here.

system: T1, Muscarinic acetylcholine receptor M2 (Homo sapiens), P08172 [Y104A]; assay: (§1) Displacement of [3H]-NMS from human muscarinic M2 Y104A mutant expressed in Flp-In-CHO cells by liquid scintillation counting; type: cell-based
T1 sequence (whole entry): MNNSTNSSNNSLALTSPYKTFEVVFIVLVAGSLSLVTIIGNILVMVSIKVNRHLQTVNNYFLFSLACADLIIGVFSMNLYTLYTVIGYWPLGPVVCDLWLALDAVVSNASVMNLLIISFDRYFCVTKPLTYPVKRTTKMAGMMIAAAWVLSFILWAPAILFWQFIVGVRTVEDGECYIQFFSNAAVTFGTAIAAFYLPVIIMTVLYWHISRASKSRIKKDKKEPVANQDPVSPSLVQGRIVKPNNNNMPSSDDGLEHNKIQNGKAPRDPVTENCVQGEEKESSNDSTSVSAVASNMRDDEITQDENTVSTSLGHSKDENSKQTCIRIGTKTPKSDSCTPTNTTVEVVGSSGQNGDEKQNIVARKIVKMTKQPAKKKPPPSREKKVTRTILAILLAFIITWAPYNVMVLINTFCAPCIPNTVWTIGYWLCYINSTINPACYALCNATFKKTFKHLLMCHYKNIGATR
In short: (§2)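 Bound separated either by rapid filtration or, in some cases, by centrifugation at 21000g, 15 °C, 20 min. Pellet washed once, resuspended, counted by liquid scintillation. Triplicate determinations.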

Row | Structure (SMILES) | pKA
1 | C[N+](C)(CCCCCC[N+](C)(C)CCCN1C(=O)c2ccccc2C1=O)CCCN1C(=O)c2ccccc2C1=O | 6.59
2 | CC(C)(CN1C(=O)c2cccc3cccc(c23)C1=O)C[N+](C)(C)CCCCCC[N+](C)(C)CCCN1C(=O)c2ccccc2C1=O | 7.64

target: Muscarinic acetylcholine receptor M2 (Homo sapiens, UniProt P08172, Y104A); assay: as §1; type: cell-based; in short: as §2

Row | Structure (SMILES) | Ki [nM]
3 | C[N+](C)(C)CCCCCC[N+]1(C)[C@@H]2C[C@H](OC(=O)[C@H](CO)c3ccccc3)C[C@H]1[C@@H]1O[C@@H]12 (some centres undefined) | 309
4 | C[N+]1(C)[C@@H]2CC[C@@H]1CC(OC(=O)C(CO)c1ccccc1)C2 (some centres undefined) | 11
5 | CC(C)(CN1C(=O)c2cccc3cccc(c23)C1=O)C[N+](C)(C)CCCCCC[N+]1(C)[C@@H]2C[C@H](OC(=O)[C@H](CO)c3ccccc3)C[C@H]1[C@@H]1O[C@@H]12 (some centres undefined) | 132
6 | CC(C)(CN1C(=O)c2cccc3cccc(c23)C1=O)C[N+](C)(C)CCCCCC[N+]1(C)[C@@H]2CC[C@@H]1CC(OC(=O)C(CO)c1ccccc1)C2 (relative stereo) | 61.7
7 | CC(C)(CN1C(=O)c2cccc3cccc(c23)C1=O)C[N+](C)(C)CCCCCC[N+](C)(C)CC#CCOC1=NOCC1 | 14.5

target: T2, Muscarinic acetylcholine receptor M5 (Homo sapiens, UniProt P08912); assay: (§3) Displacement of [3H]-NMS from wild-type human muscarinic M5 receptor expressed in CHO-K1 cells by liquid scintillation counting; type: cell-based
T2 sequence (P08912 whole entry): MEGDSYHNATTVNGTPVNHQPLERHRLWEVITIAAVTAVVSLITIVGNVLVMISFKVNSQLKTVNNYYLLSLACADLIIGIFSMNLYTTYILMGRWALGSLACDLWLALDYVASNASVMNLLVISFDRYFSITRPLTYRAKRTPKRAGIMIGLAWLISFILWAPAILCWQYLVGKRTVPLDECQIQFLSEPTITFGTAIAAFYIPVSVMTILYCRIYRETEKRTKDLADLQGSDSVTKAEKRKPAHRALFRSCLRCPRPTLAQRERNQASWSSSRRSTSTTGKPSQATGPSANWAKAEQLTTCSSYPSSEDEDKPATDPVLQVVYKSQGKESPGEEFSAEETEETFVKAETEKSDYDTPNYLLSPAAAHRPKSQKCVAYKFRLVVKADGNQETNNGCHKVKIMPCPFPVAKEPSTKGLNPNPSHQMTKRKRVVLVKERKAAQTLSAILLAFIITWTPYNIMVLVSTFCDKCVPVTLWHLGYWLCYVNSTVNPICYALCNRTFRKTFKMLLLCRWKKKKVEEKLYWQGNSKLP
In short: (§4)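 Separated by rapid filtration, counted by liquid scintillation. Means ± SEM of 3−4 independent experiments in triplicate; unpaired two-tailed t test versus wild type.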

Row | Structure (SMILES) | Ki [nM]
8 | C[N+](C)(C)CCCCCC[N+]1(C)[C@@H]2C[C@H](OC(=O)[C@H](CO)c3ccccc3)C[C@H]1[C@@H]1O[C@@H]12 (some centres undefined) | 20.9
9 | CC(C)(CN1C(=O)c2cccc3cccc(c23)C1=O)C[N+](C)(C)CCCCCC[N+]1(C)[C@@H]2C[C@H](OC(=O)[C@H](CO)c3ccccc3)C[C@H]1[C@@H]1O[C@@H]12 (some centres undefined) | 5.5
10 | CC(C)(CN1C(=O)c2cccc3cccc(c23)C1=O)C[N+](C)(C)CCCCCC[N+]1(C)[C@@H]2CC[C@@H]1CC(OC(=O)C(CO)c1ccccc1)C2 (relative stereo) | 19.5

target: T3, Muscarinic acetylcholine receptor M5 (Homo sapiens) (UniProt P08912); assay: as §3; type: cell-based; in short: as §4
T3 sequence (whole entry): T2 sequence (P08912 whole entry)

Row | Structure (SMILES) | pKA
11 | C[N+](C)(CCCCCC[N+](C)(C)CCCN1C(=O)c2ccccc2C1=O)CCCN1C(=O)c2ccccc2C1=O | 4.37
12 | CC(C)(CN1C(=O)c2cccc3cccc(c23)C1=O)C[N+](C)(C)CCCCCC[N+](C)(C)CCCN1C(=O)c2ccccc2C1=O | 5.05

system: T4, Muscarinic acetylcholine receptor M2 (Homo sapiens), P08172 [Y177Q,T423H]; assay: (§5) Displacement of [3H]-NMS from human muscarinic M2 Y177Q/T423H mutant expressed in Flp-In-CHO cells by liquid scintillation counting; type: cell-based; in short: as §4
T4 sequence (whole entry): T1 sequence (whole entry) with A104Y, Y177Q, T423H

Row | Structure (SMILES) | pKA
13 | C[N+](C)(CCCCCC[N+](C)(C)CCCN1C(=O)c2ccccc2C1=O)CCCN1C(=O)c2ccccc2C1=O | 5.47
14 | CC(C)(CN1C(=O)c2cccc3cccc(c23)C1=O)C[N+](C)(C)CCCCCC[N+](C)(C)CCCN1C(=O)c2ccccc2C1=O | 5.82

target: Muscarinic acetylcholine receptor M2 (Homo sapiens, UniProt P08172, T423H/Y177Q); assay: as §5; type: cell-based; in short: as §4
Sequence (P08172 whole entry Y177Q/T423H): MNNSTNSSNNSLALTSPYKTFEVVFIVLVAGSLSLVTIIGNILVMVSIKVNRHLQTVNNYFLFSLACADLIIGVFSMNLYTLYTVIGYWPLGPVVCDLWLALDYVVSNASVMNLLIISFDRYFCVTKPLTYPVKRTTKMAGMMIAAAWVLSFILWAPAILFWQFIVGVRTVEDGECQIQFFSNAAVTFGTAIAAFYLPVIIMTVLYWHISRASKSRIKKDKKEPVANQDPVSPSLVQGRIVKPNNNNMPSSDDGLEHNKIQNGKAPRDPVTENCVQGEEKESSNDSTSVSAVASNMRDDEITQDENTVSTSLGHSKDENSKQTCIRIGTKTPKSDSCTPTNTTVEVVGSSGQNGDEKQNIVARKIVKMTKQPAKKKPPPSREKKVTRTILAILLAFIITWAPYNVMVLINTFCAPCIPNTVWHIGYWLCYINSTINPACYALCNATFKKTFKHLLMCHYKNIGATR

Row | Structure (SMILES) | Ki [nM]
15 | CC(C)(CN1C(=O)c2cccc3cccc(c23)C1=O)C[N+](C)(C)CCCCCC[N+]1(C)[C@@H]2C[C@H](OC(=O)[C@H](CO)c3ccccc3)C[C@H]1[C@@H]1O[C@@H]12 (some centres undefined) | 3.31
16 | CC(C)(CN1C(=O)c2cccc3cccc(c23)C1=O)C[N+](C)(C)CCCCCC[N+]1(C)[C@@H]2CC[C@@H]1CC(OC(=O)C(CO)c1ccccc1)C2 (relative stereo) | 2.82
17 | CC(C)(CN1C(=O)c2cccc3cccc(c23)C1=O)C[N+](C)(C)CCCCCC[N+](C)(C)CC#CCOC1=NOCC1 | 26.9

target: T5, Muscarinic acetylcholine receptor M2 (Homo sapiens) (UniProt P08172); assay: Antagonist activity at wild-type human muscarinic M2 receptor expressed in Flp-In-CHO cells assessed as inhibition of acetylcholine-induced effect at 100 uM in absence of atropine by time-course assay; type: cell-based
T5 sequence (whole entry): T1 sequence (whole entry) with A104Y

Row | Structure (SMILES) | inhibition
18 | CC(C)(CN1C(=O)c2cccc3cccc(c23)C1=O)C[N+](C)(C)CCCCCC[N+]1(C)[C@@H]2CC[C@@H]1CC(OC(=O)C(CO)c1ccccc1)C2 (relative stereo) | inactive

target: T5, Muscarinic acetylcholine receptor M2 (Homo sapiens); assay: Antagonist activity at wild-type human muscarinic M2 receptor expressed in Flp-In-CHO cells assessed as inhibition of acetylcholine-induced effect at 0.01 to 100 uM by time-course assay; type: cell-based
In short: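 Label-free dynamic mass redistribution (Epic reader) in Flp-In-CHO cells stably expressing hM2, seeded at 12500 cells/well and grown 20 h at 37 °C to confluence. Cells washed and rested 2 h at 28 °C in HBSS with 20 mM HEPES, pH 7.0. DMR signal induced by a maximally effective acetylcholine concentration, antagonist then added and response followed over time. Representative experiment, n = 4, repeated at least twice on separate days.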

Row | Structure (SMILES) | inhibition
19 | CC(C)(CN1C(=O)c2cccc3cccc(c23)C1=O)C[N+](C)(C)CCCCCC[N+](C)(C)CCCN1C(=O)c2ccccc2C1=O | Active

target: Muscarinic acetylcholine receptor M2 (Homo sapiens, UniProt P08172, W422A); assay: Displacement of [3H]-NMS from human muscarinic M2 W422A mutant expressed in Flp-In-CHO cells by liquid scintillation counting; type: cell-based; in short: as §4
Sequence (P08172 whole entry W422A): as the sequence (P08172 whole entry Y177Q/T423H) above, with Q177Y, W422A, H423T counted along it

Row | Structure (SMILES) | Ki [nM]
20 | C[N+](C)(C)CCCCCC[N+]1(C)[C@@H]2C[C@H](OC(=O)[C@H](CO)c3ccccc3)C[C@H]1[C@@H]1O[C@@H]12 (some centres undefined) | 40.7
21 | CC(C)(CN1C(=O)c2cccc3cccc(c23)C1=O)C[N+](C)(C)CCCCCC[N+]1(C)[C@@H]2C[C@H](OC(=O)[C@H](CO)c3ccccc3)C[C@H]1[C@@H]1O[C@@H]12 (some centres undefined) | 6.46
22 | CC(C)(CN1C(=O)c2cccc3cccc(c23)C1=O)C[N+](C)(C)CCCCCC[N+]1(C)[C@@H]2CC[C@@H]1CC(OC(=O)C(CO)c1ccccc1)C2 (relative stereo) | 21.4
23 | CC(C)(CN1C(=O)c2cccc3cccc(c23)C1=O)C[N+](C)(C)CCCCCC[N+](C)(C)CC#CCOC1=NOCC1 | 19.5

system: T6, Muscarinic acetylcholine receptor M2 (Homo sapiens), P08172 [Y177Q]; assay: (§6) Displacement of [3H]-NMS from human muscarinic M2 Y177Q mutant expressed in Flp-In-CHO cells by liquid scintillation counting; type: cell-based; in short: as §4
T6 sequence (whole entry): T1 sequence (whole entry) with A104Y, Y177Q

Row | Structure (SMILES) | pKA
24 | CC(C)(CN1C(=O)c2cccc3cccc(c23)C1=O)C[N+](C)(C)CCCCCC[N+](C)(C)CCCN1C(=O)c2ccccc2C1=O | 6.23

target: Muscarinic acetylcholine receptor M2 (Homo sapiens, UniProt P08172, Y177Q); assay: as §6; type: cell-based; in short: as §4
Sequence (P08172 whole entry Y177Q): as the sequence (P08172 whole entry Y177Q/T423H) above, with H423T counted along it

Row | Structure (SMILES) | Ki [nM]
25 | CC(C)(CN1C(=O)c2cccc3cccc(c23)C1=O)C[N+](C)(C)CCCCCC[N+]1(C)[C@@H]2C[C@H](OC(=O)[C@H](CO)c3ccccc3)C[C@H]1[C@@H]1O[C@@H]12 (some centres undefined) | 8.91
26 | CC(C)(CN1C(=O)c2cccc3cccc(c23)C1=O)C[N+](C)(C)CCCCCC[N+]1(C)[C@@H]2CC[C@@H]1CC(OC(=O)C(CO)c1ccccc1)C2 (relative stereo) | 8.51

target: T5, Muscarinic acetylcholine receptor M2 (Homo sapiens); assay: Antagonist activity at wild-type human muscarinic M2 receptor expressed in Flp-In-CHO cells assessed as inhibition of acetylcholine-induced effect at 0.1 to 100 uM by time-course assay; type: cell-based
In short: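 DMR (label-free optical) in Flp-In-CHO cells stably expressing hM2, seeded 12500 cells/well, grown 20 h at 37 °C. Washed, rested 2 h at 28 °C in HBSS + 20 mM HEPES pH 7.0. Acetylcholine at maximally effective concentration, then antagonist; responses monitored 1 h. Representative experiment, n = 4, repeated at least twice on separate days.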

Row | Structure (SMILES) | inhibition
27 | CC(C)(CN1C(=O)c2cccc3cccc(c23)C1=O)C[N+](C)(C)CCCCCC[N+]1(C)[C@@H]2CC[C@@H]1CC(OC(=O)C(CO)c1ccccc1)C2 (relative stereo) | Active

target: T5, Muscarinic acetylcholine receptor M2 (Homo sapiens); assay: (§7) Displacement of [3H]-NMS from wild-type human muscarinic M2 receptor expressed in Flp-In-CHO cells by liquid scintillation counting; type: cell-based; in short: as §4

Row | Structure (SMILES) | pKA
28 | C[N+](C)(CCCCCC[N+](C)(C)CCCN1C(=O)c2ccccc2C1=O)CCCN1C(=O)c2ccccc2C1=O | 6.55
29 | CC(C)(CN1C(=O)c2cccc3cccc(c23)C1=O)C[N+](C)(C)CCCCCC[N+](C)(C)CCCN1C(=O)c2ccccc2C1=O | 7.7

target: T7, Muscarinic acetylcholine receptor M2 (Homo sapiens, UniProt P08172); assay: as §7; type: cell-based; in short: as §4
T7 sequence (P08172 whole entry): T1 sequence (whole entry) with A104Y

Row | Structure (SMILES) | Ki [nM]
30 | C[N+](C)(C)CCCCCC[N+]1(C)[C@@H]2C[C@H](OC(=O)[C@H](CO)c3ccccc3)C[C@H]1[C@@H]1O[C@@H]12 (some centres undefined) | 47.9
31 | C[N+]1(C)[C@@H]2CC[C@@H]1CC(OC(=O)C(CO)c1ccccc1)C2 (some centres undefined) | 1.82
32 | CC(C)(CN1C(=O)c2cccc3cccc(c23)C1=O)C[N+](C)(C)CCCCCC[N+]1(C)[C@@H]2C[C@H](OC(=O)[C@H](CO)c3ccccc3)C[C@H]1[C@@H]1O[C@@H]12 (some centres undefined) | 6.17
33 | CC(C)(CN1C(=O)c2cccc3cccc(c23)C1=O)C[N+](C)(C)CCCCCC[N+]1(C)[C@@H]2CC[C@@H]1CC(OC(=O)C(CO)c1ccccc1)C2 (relative stereo) | 2.82
34 | CC(C)(CN1C(=O)c2cccc3cccc(c23)C1=O)C[N+](C)(C)CCCCCC[N+](C)(C)CC#CCOC1=NOCC1 | 11.5
